Results: ChEMBL document CHEMBL4316648, “Ipomeolides A and B, Resin Glycosides from Ipomoea pes-caprae and Combination Therapy of Ipomeolide A with Doxorubicin” (J Nat Prod, 2019)
Activity calls are given as the source filed them. The rule behind the calls is not given here.

Tests used:
MDA-MB-231 = assay: Cytotoxicity in human MDA-MB-231 cells assessed as reduction in cell viability incubated for 48 hrs by MTT assay; assay type: functional, cell-based
How it was run: (§1)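 Human tumour lines grown in DMEM with 10% fetal calf serum, 37 °C, 5% CO2, passaged at 60–70% confluency. About 5000 cells/well seeded in triplicate and grown 24 h. Medium then replaced with medium containing compound at various concentrations. After 48 h, MTT (5 mg/mL) added for 4 h. DMSO-soluble formazan read at 590 nm. Doxorubicin served as positive control.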

MCF7 = assay: Cytotoxicity in human MCF7 cells assessed as reduction in cell viability incubated for 48 hrs by MTT assay; assay type: functional, cell-based; how it was run: as §1
A549 = assay: Cytotoxicity in human A549 cells assessed as reduction in cell viability incubated for 48 hrs by MTT assay; assay type: functional, cell-based; how it was run: as §1
HL-60 = assay: Cytotoxicity in human HL60 cells assessed as reduction in cell viability incubated for 48 hrs by MTT assay; assay type: functional, cell-based; how it was run: as §1
K562 [1] = assay: Cytotoxicity in human K562 cells assessed as induction of cell death at 1 uM incubated for 72 hrs by MTT assay; assay type: functional
How it was run: (§2)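 K562 cells were grown in DMEM with 10% fetal calf serum at 37 °C in 5% CO2. About 5000 cells per well were seeded and grown 24 h. Medium was then replaced with medium holding various compound concentrations for 72 h. Viability was measured by MTT (4 h), reading formazan in DMSO at 590 nm. Survival was compared with untreated control, in triplicate.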

K562 [2] = assay: Induction of apoptotic cell death in human K562 cells at 1 uM incubated for 72 hrs by Annexin V/propidium iodide staining based assay; assay type: functional
How it was run: (§3)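 K562 cells treated for 72 h with doxorubicin, the test agent, or the two combined. They were then stained with labelled annexin V and propidium iodide to show surface phosphatidylserine, and imaged by fluorescence microscopy.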

K562 [3] = assay: Cytotoxicity in human K562 cells assessed as reduction in cell viability incubated for 72 hrs by MTT assay; assay type: functional; conditions: K562, 72 h, read-out: LD50 (the source's name); how it was run: as §2
K562 [4] = assay: Cytotoxicity in human K562 cells assessed as reduction in cell viability incubated for 48 hrs by MTT assay; assay type: functional, cell-based; conditions: K562, 48 h; how it was run: as §1
K562 [5] = assay: Potentiation of doxorubicin-induced cytotoxicity in human K562 cells assessed as induction of cell death at 1 to 10 uM in presence of 2 uM doxorubicin incubated for 72 hrs by MTT assay; assay type: functional, cell-based
How it was run: (§4)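 K562 leukaemia cells seeded at equal numbers per well and exposed for 72 h to doxorubicin (1 or 2 μM), the test agent at varying concentrations, or both. Surviving cells counted relative to untreated control. Significance was taken as P < 0.05.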

K562 [6] = assay: Potentiation of doxorubicin-induced apoptotic cell death in human K562 cells at 4 uM in presence of 1 uM doxorubicin incubated for 72 hrs by Annexin V/propidium iodide staining based assay; assay type: functional; how it was run: as §3
K562 [7] = assay: Potentiation of doxorubicin-induced cytotoxicity in human K562 cells assessed as induction of cell death in presence of doxorubicin incubated for 72 hrs by MTT assay; assay type: functional, cell-based; conditions: K562, 72 h; how it was run: as §4
K562 [8] = assay: Potentiation of doxorubicin-induced cytotoxicity in human K562 cells assessed as induction of cell death at 4 uM in presence of 1 uM doxorubicin incubated for 72 hrs by MTT assay; assay type: functional
How it was run: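 K562 cells were grown in DMEM with 10% FCS at 37 °C in 5% CO2 and seeded at about 5000 cells per well for 24 h. They were cotreated for 72 h with 1 or 2 μM doxorubicin plus varying test compound up to 10 μM. Survival was read by MTT at 590 nm against untreated control, in triplicate. Significance was set at P < 0.05.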

K562 [9] = assay: Potentiation of doxorubicin-induced cytotoxicity in human K562 cells assessed as induction of cell death in presence of 1 uM doxorubicin incubated for 72 hrs by MTT assay; assay type: functional; conditions: K562, 72 h, read-out: MEC; how it was run: as §4
K562 [10] = assay: Toxicity in human K562 cells assessed as induction of apoptotic cell death at 4 uM incubated for 72 hrs by Annexin V/propidium iodide staining based assay; conditions: k562, 72 h; how it was run: as §3
[11] = Toxicity in human K562 cells assessed as reduction in cell viability incubated for 72 hrs by MTT assay; assay type: cell-based; conditions: read-out: LD50; how it was run: as §2
K562 [12] = assay: Toxicity in human K562 cells assessed as reduction in cell viability up to 10 uM incubated for 72 hrs by MTT assay; assay type: cell-based; conditions: k562, 72 h; how it was run: as §4
K562 [13] = assay: Potentiation of doxorubicin-induced cytotoxicity in human K562 cells assessed as induction of cell death at 3 to 10 uM in presence of 1 uM doxorubicin incubated for 72 hrs by MTT assay; assay type: functional, cell-based; how it was run: as §4

Q: With `CCCCCCCCCCCC(=O)O[C@H]1[C@H](O[C@@H]2[C@@H](O[C@@H]3O[C@@H](C)[C@H](OC(=O)[C@@H](C)CC)[C@@H](O)[C@H]3OC(=O)/C=C/c3ccccc3)[C@H]3OC(=O)CCCCCCCCC[C@@H](CCCCC)O[C@@H]4O[C@H](C)[C@@H]5OC(C)(C)O[C@@H]5[C@H]4O[C@@H]3O[C@H]2C)O[C@@H](C)[C@H](O[C@@H]2O[C@@H](C)[C@H](O)[C@H]3OC(C)(C)O[C@@H]23)[C@H]1O` as the molecule, how does the Activity (MDA-MB-231) read?
A: inactive

Q: What about the Activity (MCF7) of the same molecule?
A: inactive

Q: What about the Activity (A549) of the same molecule?
A: inactive

Q: And the Activity (HL-60)?
A: inactive

Q: For `COc1cccc2c1C(=O)c1c(O)c3c(c(O)c1C2=O)C[C@@](O)(C(=O)CO)C[C@@H]3O[C@H]1C[C@H](N)[C@H](O)[C@H](C)O1` [DOXORUBICIN], which Activity (K562 [1]) is on record?
A: 11%

Q: What about the Activity (K562 [2]) of the same molecule?
A: inactive

Q: And the CC50 (K562 [3])?
A: 2 µM

Q: Which Activity (MDA-MB-231) does the source give for `CCCCCCCCCCCC(=O)O[C@H]1[C@H](O[C@@H]2[C@@H](O[C@@H]3O[C@@H](C)[C@H](OC(=O)[C@@H](C)CC)[C@H]4OC(C)(C)O[C@@H]34)[C@H]3OC(=O)CCCCCCCCC[C@@H](CCCCC)O[C@@H]4O[C@H](C)[C@@H]5OC(C)(C)O[C@@H]5[C@H]4O[C@@H]3O[C@H]2C)O[C@@H](C)[C@H](O[C@@H]2O[C@@H](C)[C@H](O)[C@H]3OC(C)(C)O[C@@H]23)[C@H]1O` here?
A: inactive

Q: And the Activity (MCF7)?
A: inactive

Q: What about the Activity (A549) of the same molecule?
A: inactive

Q: What about the Activity (HL-60) of the same molecule?
A: inactive

Q: For `CCCCCCCCCCCC(=O)O[C@H]1[C@H](O[C@@H]2[C@@H](O[C@@H]3O[C@@H](C)[C@H](OC(=O)[C@@H](C)CC)[C@@H](O)[C@H]3O)[C@H]3OC(=O)CCCCCCCCC[C@@H](CCCCC)O[C@@H]4O[C@H](C)[C@H](O)[C@H](O)[C@H]4O[C@@H]3O[C@H]2C)O[C@@H](C)[C@H](O[C@@H]2O[C@@H](C)[C@H](O)[C@@H](O)[C@H]2O)[C@H]1O`, which Activity (MDA-MB-231) is on record?
A: inactive

Q: And the IC50 (K562 [4])?
A: 18.3 µM

Q: And the Activity (K562 [5])?
A: Active

Q: And the Activity (MCF7)?
A: inactive

Q: What about the Activity (A549) of the same molecule?
A: inactive

Q: And the Activity (K562 [6])?
A: Active

Q: What about the IC50 (K562 [7]) of the same molecule?
A: 8.5 µM

Q: What about the Activity (K562 [8]) of the same molecule?
A: 47%

Q: What about the minimal effective concentration (K562 [9]) of the same molecule?
A: 4 µM

Q: What about the Activity (K562 [10]) of the same molecule?
A: Non-Toxic

Q: What about the Activity (HL-60) of the same molecule?
A: inactive

Q: What about the CC50 at 72 h [11] of the same molecule?
A: 20 µM

Q: What about the Activity (K562 [12]) of the same molecule?
A: Non-Toxic

Q: What about the Activity (K562 [13]) of the same molecule?
A: Active
